Experimental findings from ChEMBL document CHEMBL4219082, “2-Arylthio-5-iodo pyrimidine derivatives as non-nucleoside HBV polymerase inhibitors” (Bioorg Med Chem, 2018) are described below.

Series [1] can be described thus: (§1) Inhibition of DHBV DNA polymerase derived from infected duckling liver assessed as decrease in biotin-11-dUTP incorporation using poly (A)/oligo(dT)15 as template/primer after 1 hr by ELISA. Set-up: species or system Duck hepatitis B virus. The method, boiled down: (§2)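 Enzyme is DHBV polymerase from liver homogenate of infected ducklings. It was pelleted, and the 35% and 40% fractions of a sucrose density gradient were pooled and used at a "1/100" dilution of one liver's yield. Oligo(dT)15 primer is covalently immobilized on the plate. The mix contains 17.5 µg/ml poly(A), 8 µM dTTP, 2 µM biotin-11-dUTP, 5 mM DTT, 17 mM MgCl2, 65 µg/ml BSA, 50 mM Tris-HCl pH 8.3 and 75 mM KCl. Incubation is 1 h at 37 °C. After BSA blocking, streptavidin-alkaline phosphatase is added and PNPP signal is read after NaOH stop. Line 6 is tested at 100 µM and line 7 at 200 µM.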
A general note: In an ELISA, binding on a coated surface is turned into a signal by an enzyme label.

Series [2] in a line: Selectivity index, ratio of CC50 for human HepG2.2.15 cells to EC50 for HBV infected in human HepG2.2.15 cells. The series is classed as toxicity, cell-based. The note with it: read-out: Ratio CC50/EC50. The method, boiled down: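 Selectivity index is calculated as CC50/EC50. CC50 comes from an MTT assay and EC50 from qRT-PCR of intracellular HBV DNA. Both use HepG2.2.15 cells dosed for two 72 h periods with a medium renewal between them.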

Series [3] is described as follows: Cytotoxicity against human HepG2.2.15 cells […] by MTT assay. The series is classed as cell-based, HepG2 2.2.15. The method, boiled down: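 HepG2.2.15 cells were seeded at 2×10^5 cells/mL and dosed with graded compound concentrations after 24 h. Medium with compound was refreshed at 72 h, then cells were kept a further 72 h. MTT was added for 4 h, formazan was dissolved in DMSO and absorbance read at 490 nm. The value is CC50, the concentration giving 50% cytotoxicity.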
On the technique in general: Tetrazolium dyes change colour on reduction, which living cells bring about.

In series [4] the test system is Hepatitis B virus. Put plainly: Antiviral activity against HBV infected in human HepG2.2.15 cells assessed as inhibition of viral DNA levels at 20 uM […] by qRT-PCR analysis relative to control. The series is classed as functional. The method, boiled down:
(§3)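 HepG2.2.15 cells were seeded at 2×10^5 cells/mL and exposed to compound 24 h later. Compound-containing medium was renewed at 72 h and cells were kept another 72 h. After a PBS wash, intracellular HBV DNA was extracted from lysates and quantified by qRT-PCR. Line 1 gives the 50% inhibitory concentration; lines 2 and 3 test single concentrations of 10 µM and 20 µM.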
(In general: Real-time PCR tracks product formation cycle by cycle.)

Series [5] concerns Duck hepatitis B virus. Put plainly: Inhibition of DHBV DNA polymerase derived from infected duckling liver assessed as decrease in biotin-11-dUTP incorporation using poly (A)/oligo(dT)15 as template/primer at 100 uM after 1 hr by ELISA relative to control. The method, boiled down:
as §2

Series [6] relates to Duck hepatitis B virus. As to the kind of experiment: Inhibition of DHBV DNA polymerase derived from infected duckling liver assessed as decrease in biotin-11-dUTP incorporation using poly (A)/oligo(dT)15 as template/primer at 200 uM after 1 hr by ELISA. The method, boiled down:
as §2

Series [7] has as its system Hepatitis B virus. As to the kind of experiment: Antiviral activity against HBV infected in human HepG2.2.15 cells assessed as inhibition of viral DNA levels at 10 uM after […] by qRT-PCR analysis. The series is classed as functional, organism-based. The method, boiled down:
as §3

In series [8] the test system is Duck hepatitis B virus. The series is described as §1. The method, boiled down:
as §2

Activity calls are given as the source filed them. The calls are words filed in the database; no cut-off is given here.

In general, IC50 refers to the concentration that gives 50% inhibition. Broadly, the CC50 is the concentration that lowers cell viability or growth by half. A low value points to greater toxicity to the cells. The term inhibition denotes the relative decrease from the control value, in per cent.

In the case of `N#Cc1ccc(CSc2nc(CN3CCc4ccccc4C3)c(I)c(=O)[nH]2)cc1`, the IC50 in series [1] worked out at 60.5 µM.
Consider `N#Cc1ccc(CSc2nc(C(=O)N3CCCc4ccccc43)c(I)c(=O)[nH]2)cc1`, for which the IC50 in series [1] is greater than 200 µM. In addition, the selectivity ratio in series [2] was greater than 62. In series [3], this compound gave a half-maximal cytotoxic concentration (CC50) greater than 100 µM.
With `COC(=O)c1ccc(CSc2nc(Cc3cc(C)cc(C)c3)cc(=O)[nH]2)cc1`, in series [4], the inhibition at 20 µM came to 13.3%. In addition, the inhibition in series [5] amounted to 3.66%.
For `O=c1cc(Cc2cc(F)cc(F)c2)nc(SCc2ccc([N+](=O)[O-])cc2)[nH]1`, in that order: 32.9% and 16.1%.
As to `Cc1cc(C)cc(Cc2nc(SCCOc3ccc([N+](=O)[O-])cc3)[nH]c(=O)c2I)c1`, the IC50 in series [1] came out at 56 µM. Moreover, the selectivity ratio in series [2] amounted to 14. For the same compound, the midpoint of cytotoxicity in series [3], the CC50, lay at 96.6 µM.
For the compound `N#Cc1ccc(CSc2nc(CN3CCCCC3)c(I)c(=O)[nH]2)cc1`, the inhibition entry in series [6] and in series [7] was “inactive” in each case.
Take `O=c1[nH]c(SCc2ccc([N+](=O)[O-])cc2)nc(Cc2cc(F)cc(F)c2)c1I`: the IC50 in series [1] was 29.5 µM. The selectivity ratio in series [2] was greater than 16. Moreover, in series [3], the CC50 was greater than 100 µM.
Consider `CN1CCN(C(=O)c2nc(SCc3ccc(C#N)cc3)[nH]c(=O)c2I)CC1`, for which, in series [2], the selectivity ratio is greater than 38. The CC50 in series [3] is greater than 100 µM. Further, the inhibition result in series [6] was “inactive”.
Consider `CC(=O)c1ccc(CSc2nc(Cc3cc(C)cc(C)c3)c(I)c(=O)[nH]2)cc1`, for which the IC50 in series [1] stood at 42.9 µM. In addition, in series [2], the selectivity ratio was found to be 6.4. Besides, in series [3], the midpoint of cytotoxicity, the CC50, lay at 78.3 µM.
In the case of `O=C(O)P(=O)(O)O` [FOSCARNET], the IC50 in series [1] was determined as 6.54 µM. Besides, the inhibition entry in series [8] was “Dose-dependent effect”.
In the case of `Cc1cc(C)cc(Cc2nc(SCc3ccc([N+](=O)[O-])cc3)[nH]c(=O)c2I)c1`, the IC50 in series [1] turned out to be 33 µM. Also, the selectivity ratio in series [2] was 5.9. This compound also gave a CC50 in series [3] of 39 µM.
Consider `N#Cc1ccc(CSc2nc(Cn3nnc4ccccc43)c(I)c(=O)[nH]2)cc1`, for which, in series [1], the concentration for half-maximal inhibition (IC50) came to 128 µM. Moreover, the inhibition entry in series [7] was “inactive”.
On to `Nc1ccn([C@H]2CS[C@@H](CO)O2)c(=O)n1`, for which, in series [2], the selectivity ratio was greater than 164. The same compound displayed a 50% cytotoxic concentration (CC50) in series [3] greater than 100 µM.
For `COC(=O)c1ccc(CSc2nc(Cc3cc(C)cc(C)c3)c(I)c(=O)[nH]2)cc1`, the IC50 in series [1] was 38.8 µM. In addition, the selectivity ratio in series [2] was 5. This compound returned a 50% cytotoxic concentration (CC50) in series [3] of 64.8 µM.
Regarding `O=c1[nH]c(SCc2ccc([N+](=O)[O-])cc2)nc(Cn2nnc3ccccc32)c1I`, in series [1], the IC50 stood at 104 µM. Further, the inhibition entry in series [7] is “inactive”.
As for `Cc1cc(C)cc(Cc2nc(SCCc3ccc([N+](=O)[O-])cc3)[nH]c(=O)c2I)c1`, the half-maximal inhibitory concentration (IC50) in series [1] amounted to 71.9 µM. The selectivity ratio in series [2] was found to be 6.8. Further, the CC50 in series [3] was found to be 66.6 µM.
`O=c1[nH]c(SCc2ccc([N+](=O)[O-])cc2)nc(Cc2ccccc2)c1I`: in series [1], the IC50 was 42.8 µM. The selectivity ratio in series [2] was determined as 7. This compound also gave a CC50 in series [3] of 52.7 µM.
For the compound `N#Cc1ccc(CSc2nc(C(=O)NCCCc3ccccc3)c(I)c(=O)[nH]2)cc1`, the concentration for half-maximal inhibition (IC50) in series [1] was greater than 200 µM. Also, the selectivity ratio in series [2] was greater than 30. This compound also yielded a CC50 in series [3] greater than 50 µM.
Regarding `Cc1cc(C)cc(Cc2nc(SCc3ccc(C#N)cc3)[nH]c(=O)c2I)c1`, the 50% inhibitory concentration (IC50) in series [1] stood at 35.6 µM. In series [2], the selectivity ratio worked out at 6.1. Moreover, half-maximal cytotoxicity in series [3] (CC50) was put at 43.2 µM.
